Publication PMC6980386 (Traffic (Copenhagen, Denmark), 2019)

What was measured:
huCD4_1–32-YFP Q15A = huCD4_1–32-YFP Q15A (Homo sapiens, UniProt P01730, Q15A); assay: CADA inhibition of huCD4_1–32-YFP secretion; type: cell-based
Method in brief: (§1)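 HEK293T cells were grown in DMEM with 10% FBS and 10 mM HEPES, seeded and left to adhere overnight, then transiently transfected with plasmid by Lipofectamine. Test compound was added 6 h after transfection as a 1:5 serial dilution (50 to 0.016 μM) for 48 h. Secreted YFP in the supernatant was captured on GFP-Trap magnetic beads for 1 h, washed with PBS and measured by flow cytometry. IC50 is the concentration that halves the signal relative to the untreated control, taken from a four-parameter fit of at least three replicate experiments. FC is the mutant mean IC50 divided by the WT mean IC50.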

FL huCD4 L11A = FL huCD4 L11A (Homo sapiens, UniProt P01730, L11A); assay: CADA down-modulation of cellular huCD4; type: cell-based
Method in brief: (§2)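 HEK293T cells, seeded overnight in DMEM with 10% serum, 1 mM sodium pyruvate and 0.075% NaHCO₃, were lipofected with full-length human CD4 (WT or mutant). Test compound in DMSO was added 6 h post-transfection as 1:5 serial dilutions (50–0.016 μM) for 48 h. Surface CD4 was stained with FITC/APC anti-CD4 (SK3) and read by flow cytometry. IC50 is 50% of the untreated signal, from four-parameter fits of ≥3 replicate experiments. FC is mutant/WT mean IC50.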

huCD4_1–32-YFP V29A = huCD4_1–32-YFP V29A (Homo sapiens, UniProt P01730, V29A); assay: CADA inhibition of huCD4_1–32-YFP secretion; type: cell-based; conditions: + less, − more sensitive to CADA
Method in brief: as §1

huCD4_1–32-YFP A21V = huCD4_1–32-YFP A21V (Homo sapiens, UniProt P01730, A21V); assay: CADA inhibition of huCD4_1–32-YFP secretion; type: cell-based
Method in brief: (§3)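 HEK293T cells were lipofected with human CD4 residues 1–32 fused to the N-terminus of YFP (secreted, no membrane anchor). Test compound was added 6 h post-transfection as 1:5 serial dilutions (50–0.016 μM) for 48 h. Supernatant was captured on GFP-Trap magnetic beads for 1 h, washed in PBS, and YFP was read by flow cytometry. IC50 is 50% of the untreated control, from four-parameter fits of ≥3 replicate experiments. FC is mutant/WT mean IC50.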

FL huCD4 L19A = FL huCD4 L19A (Homo sapiens, UniProt P01730, L19A); assay: CADA down-modulation of cellular huCD4; type: cell-based
Method in brief: as §2

[1] = target: truncated huCD4 D1D2 A17V (Homo sapiens, UniProt P01730, A17V); assay: Cell-free in vitro translation and translocation; type: biochemical; conditions: 15 μM CADA
Method in brief: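 Truncated huCD4 D1D2 (lacking glycosylation sites and membrane anchor) was made by PCR and transcribed with T7. Proteinase K protection ran 30 min on ice and was quenched with PMSF. Products were separated by SDS-PAGE and imaged by phosphor imaging. The SP-cleaved band was normalised to the matching control. Data are from 2–5 independent experiments, compared with WT by Welch t test.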

huCD4_1–32-YFP G31A = huCD4_1–32-YFP G31A (Homo sapiens, UniProt P01730, G31A); assay: CADA inhibition of huCD4_1–32-YFP secretion; type: cell-based
Method in brief: as §3

FL huCD4 L14A = FL huCD4 L14A (Homo sapiens, UniProt P01730, L14A); assay: CADA down-modulation of cellular huCD4; type: cell-based
Method in brief: as §2

huCD4_1–32-YFP T23A = huCD4_1–32-YFP T23A (Homo sapiens, UniProt P01730, T23A); assay: CADA inhibition of huCD4_1–32-YFP secretion; type: cell-based
Method in brief: as §1

huCD4_1–32-YFP L18A = huCD4_1–32-YFP L18A (Homo sapiens, UniProt P01730, L18A); assay: CADA inhibition of huCD4_1–32-YFP secretion; type: cell-based
Method in brief: as §1

FL huCD4 P20A = FL huCD4 P20A (Homo sapiens, UniProt P01730, P20A); assay: CADA down-modulation of cellular huCD4; type: cell-based
Method in brief: as §2

huCD4_1–32-YFP Q24A = huCD4_1–32-YFP Q24A (Homo sapiens, UniProt P01730, Q24A); assay: CADA inhibition of huCD4_1–32-YFP secretion; type: cell-based
Method in brief: as §1

FL huCD4 R8K = FL huCD4 R8K (Homo sapiens, UniProt P01730, R8K); assay: CADA down-modulation of cellular huCD4; type: cell-based; conditions: HEK293T, 48h
Method in brief: as §2

FL huCD4 L12A = FL huCD4 L12A (Homo sapiens, UniProt P01730, L12A); assay: CADA down-modulation of cellular huCD4; type: cell-based
Method in brief: as §2

sortilin = conditions: second substrate, proteomic study; cited from earlier work
huCD4_1–32-YFP N2A = huCD4_1–32-YFP N2A (Homo sapiens, UniProt P01730, N2A); assay: CADA inhibition of huCD4_1–32-YFP secretion; type: cell-based
Method in brief: as §1

huCD4_1–32-YFP V13A = huCD4_1–32-YFP V13A (Homo sapiens, UniProt P01730, V13A); assay: CADA inhibition of huCD4_1–32-YFP secretion; type: cell-based
Method in brief: as §1

bovine pre-prolactin = conditions: cited from earlier work
huCD4_1–32-YFP WT = huCD4_1–32-YFP WT (Homo sapiens, UniProt P01730); assay: CADA inhibition of huCD4_1–32-YFP secretion; type: cell-based
Method in brief: as §1

FL huCD4 H9A = FL huCD4 H9A (Homo sapiens, UniProt P01730, H9A); assay: CADA down-modulation of cellular huCD4; type: cell-based
Method in brief: as §2

huCD4_1–32-YFP H9A = huCD4_1–32-YFP H9A (Homo sapiens, UniProt P01730, H9A); assay: CADA inhibition of huCD4_1–32-YFP secretion; type: cell-based
Method in brief: as §1

huCD4_1–32-YFP L14A = huCD4_1–32-YFP L14A (Homo sapiens, UniProt P01730, L14A); assay: CADA inhibition of huCD4_1–32-YFP secretion; type: cell-based
Method in brief: as §1

huCD4_1–32-YFP V28A = huCD4_1–32-YFP V28A (Homo sapiens, UniProt P01730, V28A); assay: CADA inhibition of huCD4_1–32-YFP secretion; type: cell-based
Method in brief: as §1

[2] = + less, − more sensitive to CADA
[3] = read-out: Secreted YFP IC50 (μM) Mean, HEK293T, CADA 48h
[4] = read-out: Cellular huCD4 IC50 (μM) Mean, HEK293T, CADA 48h

## C=C1CN(S(=O)(=O)c2ccc(C)cc2)CCCN(Cc2ccccc2)CCCN(S(=O)(=O)c2ccc(C)cc2)C1 [CADA, Cyclotriazadisulfonamide]
huCD4_1–32-YFP Q15A; [2]
  Secreted YFP FC (fold change of mean IC50 relative to WT): >+39
huCD4_1–32-YFP Q15A; [3]
  IC50: > 50 µM
FL huCD4 L11A; [2]
  Cellular huCD4 FC (fold change of mean IC50 relative to WT): −4.5
FL huCD4 L11A; [4]
  IC50: 0.12 µM
huCD4_1–32-YFP V29A
  Secreted YFP FC (fold change of mean IC50 relative to WT): −1.1
huCD4_1–32-YFP A21V; [2]
  Secreted YFP FC (fold change of mean IC50 relative to WT): −1.6
huCD4_1–32-YFP A21V; [3]
  IC50: 0.77 µM
FL huCD4 L19A; [2]
  Cellular huCD4 FC (fold change of mean IC50 relative to WT): +1.9
FL huCD4 L19A; [4]
  IC50: 1.04 µM
[1]
  inhibitory effect of CADA on protein translocation compared to WT: significantly reduced
huCD4_1–32-YFP G31A; [2]
  Secreted YFP FC (fold change of mean IC50 relative to WT): +2.0
huCD4_1–32-YFP G31A; [3]
  IC50: 2.56 µM
FL huCD4 L14A; [2]
  Cellular huCD4 FC (fold change of mean IC50 relative to WT): −1.2
FL huCD4 L14A; [4]
  IC50: 0.46 µM
huCD4_1–32-YFP T23A; [2]
  Secreted YFP FC (fold change of mean IC50 relative to WT): +1.9
huCD4_1–32-YFP T23A; [3]
  IC50: 2.36 µM
huCD4_1–32-YFP L18A; [2]
  Secreted YFP FC (fold change of mean IC50 relative to WT): −1.9
huCD4_1–32-YFP L18A; [3]
  IC50: 0.67 µM
FL huCD4 P20A; [2]
  Cellular huCD4 FC (fold change of mean IC50 relative to WT): +4.4
FL huCD4 P20A; [4]
  IC50: 2.35 µM
huCD4_1–32-YFP Q24A; [2]
  Secreted YFP FC (fold change of mean IC50 relative to WT): +3.3
huCD4_1–32-YFP Q24A; [3]
  IC50: 4.22 µM
FL huCD4 R8K
  sensitivity to CADA: restored full sensitivity to CADA
FL huCD4 L12A
  enhanced CADA sensitivity relative to WT: 8 fold
FL huCD4 L12A; [2]
  Cellular huCD4 FC (fold change of mean IC50 relative to WT): −7.7
FL huCD4 L12A; [4]
  IC50: 0.07 µM
sortilin
  susceptibility of sortilin to CADA: lower susceptibility to the compound as compared to huCD4
huCD4_1–32-YFP N2A; [2]
  Secreted YFP FC (fold change of mean IC50 relative to WT): −3.3
huCD4_1–32-YFP N2A; [3]
  IC50: 0.39 µM
huCD4_1–32-YFP V13A; [2]
  Secreted YFP FC (fold change of mean IC50 relative to WT): −2.8
huCD4_1–32-YFP V13A; [3]
  IC50: 0.46 µM
Bovine pre-prolactin
  sensitivity of bovine pre-prolactin to CADA: completely resistant to CADA
huCD4_1–32-YFP WT; [2]
  Secreted YFP FC (fold change of mean IC50 relative to WT): 1.00
huCD4_1–32-YFP WT; [3]
  IC50: 1.27 µM
FL huCD4 H9A; [2]
  Cellular huCD4 FC (fold change of mean IC50 relative to WT): +1.1
FL huCD4 H9A; [4]
  IC50: 0.62 µM
huCD4_1–32-YFP H9A; [2]
  Secreted YFP FC (fold change of mean IC50 relative to WT): +1.7
huCD4_1–32-YFP H9A; [3]
  IC50: 2.13 µM
huCD4_1–32-YFP L14A; [2]
  Secreted YFP FC (fold change of mean IC50 relative to WT): −1.1
huCD4_1–32-YFP L14A; [3]
  IC50: 1.12 µM
huCD4_1–32-YFP V28A; [2]
  Secreted YFP FC (fold change of mean IC50 relative to WT): −1.8
huCD4_1–32-YFP V28A; [3]
  IC50: 0.72 µM
